Among the data in ChEMBL document CHEMBL4513216, “Probing the Open Global Health Chemical Diversity Library for Multistage-Active Starting Points for Next-Generation Antimalarials” (ACS Infect Dis, 2020) are cytotoxicity values, retold here.

The data set is described as follows: Toxicity liver stage against HepG2, at 10uM. The format is cell-based. More on the design: test concentration 10 uM, cell line HepG2-A16-CD81EGFP. The conditions noted are these: human, HepG2-A16-CD81EGFP cells; read-out: INHIBITION
The method in brief: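 Uninfected HepG2-A16-CD81EGFP cells, 3 × 10^3 per well, 1536-well, plated on prespotted compound at 10 μM final, parasite-free screening media added to match infected plates; puromycin 10 μM positive, DMSO 0.5% negative; run in parallel with 48 h PbLuc assay at 37 °C, 5% CO2; viability by CellTiter-Glo luminescence, normalized to controls.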
As for `Cc1ncc(CN(C)Cc2nc3cc(Cl)ccc3n2C)s1`, the cytotoxicity at 10 µM was -42.9%. Take `CCCc1nc2c(c(C)c(C)n2Cc2cccnc2)c(N)c1CC`: the cytotoxicity at 10 µM turned out to be 15%. For the compound `CCC(C)NC(=O)c1snnc1-c1ccc(OC)cc1` (stereo unspecified), the cytotoxicity at 10 µM is 6.93%. For `Cn1ccc2c(NC(=O)Cn3ncc4c(c3=O)CCCC4)cccc21`, the cytotoxicity at 10 µM was 2.33%. As for `CC(C)C1SCC(=O)Nc2c1c(O)nn2C1CCCCC1` (stereo unspecified), the cytotoxicity at 10 µM amounted to 2.42%.

With `O=C(C1=COCCO1)N1CC(Oc2nc3c(Cl)cccc3s2)C1`, the cytotoxicity at 10 µM was found to be 38.2%. Take `O=C(NCc1ccccc1)N1CCC(Oc2ncccc2Br)CC1`: the cytotoxicity at 10 µM was determined as 18.3%. Consider `Cc1csc(C(=O)N2CC(S(=O)(=O)C3CCCCC3)C2)c1`, for which the cytotoxicity at 10 µM is -2.83%. Take `O=C(c1cnccn1)N1C[C@@H](c2ccccc2)[C@@]2(CCNC2=O)C1`: the cytotoxicity at 10 µM was -1.59%. For `COc1cc(N2CC[C@@H]3O[C@@H](c4ccncn4)C[C@H]3C2)ncn1`, the cytotoxicity at 10 µM is 12.6%. Regarding `O=C(NC1CC1)c1cc2c(nc1O)CC(c1cccs1)CC2=O` (stereo unspecified), the cytotoxicity at 10 µM was found to be 86.1%.

Regarding `CSC1=Nc2c(cnn2-c2ccccc2)C2=NCCCN12`, the cytotoxicity at 10 µM was found to be 8.85%. Take `CCn1cc(CNC(=O)c2nn(CC)cc2Br)cn1`: the cytotoxicity at 10 µM is 47.1%.

In the case of `Cn1nc(C(=O)NCc2cccnc2)c2c1CCS(=O)(=O)C2`, the cytotoxicity at 10 µM was determined as 6.09%.

In the case of `CCn1nc(C)c(CNC(=O)c2nnc3ccc(Cl)cc3n2)c1C`, the cytotoxicity at 10 µM was 8.1%. Take `CCC(=O)N1CCCC(c2nc(N(C)C)ncc2-c2ccc(F)cc2)C1` (stereo unspecified): the cytotoxicity at 10 µM worked out at 28.1%. Turning to `NCC(=O)N1CCC(c2cccc(Oc3ccccc3)n2)CC1`, the cytotoxicity at 10 µM worked out at 9.43%.

For the compound `CSc1ccc(CN2C[C@@H]3CC[C@@](O)(c4ccc(C)cn4)[C@@H]3C2)cc1`, the cytotoxicity at 10 µM was -15.7%. Regarding `CC(C)C1=NOC2(CCN(Cc3c[nH]c4ccccc34)CC2)C1`, the cytotoxicity at 10 µM was determined as 3.46%. The value for `CC(C)CSCCN1CCCN(S(C)(=O)=O)CC1` was -8.17%; that for `CC(C)N(CC(=O)Nc1ccc(Br)cc1Cl)Cc1cccnc1` was 17.2%. Consider `Cc1c(Cl)cccc1NC(=O)CN(Cc1cccnc1)C(C)C`, for which the cytotoxicity at 10 µM turned out to be 4.77%. With `CC(C)(C)NC(=O)CN1CCCNCC1`, the cytotoxicity at 10 µM is -145%. For the compound `CN(Cc1ccccc1F)Cc1cc2c(cc1Br)OCCO2`, the cytotoxicity at 10 µM is -139%.

Regarding `CN(CCN1CCN(c2ccccc2)CC1)C(=O)Nc1ccncc1`, the cytotoxicity at 10 µM was determined as 11.5%. On to `Cc1c(CS(C)(=O)=O)cccc1NCCCC1CCCC1`, for which the cytotoxicity at 10 µM is 17.5%. On to `Cc1nc(CN2CCc3c(nc(C4CC4)n3C)C2)nc2ccccc12`, for which the cytotoxicity at 10 µM was determined as 7.36%.

Consider `CN(CC(=O)Nc1nc2c(s1)CCCCCC2)C(=O)c1ccco1`, for which the cytotoxicity at 10 µM was determined as 37.9%. As for `Cc1c(CN2CCCC(C(=O)Nc3ccccc3)C2)cc(C#N)n1C` (stereo unspecified), the cytotoxicity at 10 µM was 6.75%. On to `Cc1nn(C)c(NC(=O)C2SCCc3ccccc32)c1C` (stereo unspecified), for which the cytotoxicity at 10 µM was 45.8%. Regarding `CCC(CNC(=O)c1c(C)nn(C)c1OC)Oc1ccccc1` (stereo unspecified), the cytotoxicity at 10 µM is -4.89%.

Take `Cc1nc(CN2CCN(C(=O)CCc3cccc(Cl)c3)CC2)no1`: the cytotoxicity at 10 µM amounted to 2.93%. As for `CN(C)CCCNC(=O)c1cnc(Cc2ccc(F)cc2)s1`, the cytotoxicity at 10 µM came to 3.47%.

On to `CN1CCN(c2cc(CNCc3cccc4c3OCO4)ccn2)CC1`, for which the cytotoxicity at 10 µM is -5.31%. The value for `Cc1nc(C)n(CC2CCCN2CC(=O)N(C)Cc2ccc(C)o2)n1` (stereo unspecified) was 8.52%; that for `Clc1cc(CN2CCCC(Cn3cncn3)C2)c2ncccc2c1` (stereo unspecified) was 6.64%.

For the compound `CN(Cc1cccc(F)c1)C(=O)CN1CCCC(Cn2cncn2)C1` (stereo unspecified), the cytotoxicity at 10 µM amounted to 4.64%. Take `CN(Cc1ccccc1)C(=O)CSc1ccc2c(c1)OCCO2`: the cytotoxicity at 10 µM is -9.48%. As for `CNC(=O)CNC(=O)Nc1cc(-c2ccccc2)ns1`, the cytotoxicity at 10 µM was determined as 22%. As to `CC(C)(C)CC(=O)NC(C)(C(N)=O)c1cccc(Cl)c1` (stereo unspecified), the cytotoxicity at 10 µM worked out at 11.5%.

In the case of `c1ccc(N2CCCC2)c(NCc2ccncc2)c1`, the cytotoxicity at 10 µM was -0.289%.

Take `NC(=O)c1cccc(CCNCc2cnc(-c3cccs3)s2)c1`: the cytotoxicity at 10 µM was 2.49%.

As to `Cc1ccc2cc(C(=O)NCCN3CCS(=O)(=O)CC3)c(C)nc2c1`, the cytotoxicity at 10 µM is 10.5%. As for `CCS(=O)(=O)c1ccc(CNc2c(Cl)cccc2C#N)cc1`, the cytotoxicity at 10 µM is -50.6%. Regarding `O=C(NCc1nnc2n1CCC2)N1CCC2(CCCCC2)CC1`, the cytotoxicity at 10 µM was determined as 11%. In the case of `Cc1cc(CN2CC[C@H]3C[C@H](c4nc(C5CC5)cs4)O[C@@H]3C2)no1`, the cytotoxicity at 10 µM is -97.6%. As to `Cc1nc(-c2ccccc2)nc2c1CCN(Cc1nccn1C)CC2`, the cytotoxicity at 10 µM was -118%. The value for `COc1cc(N2CC[C@H](O)[C@@H]2Cc2ccccc2)ncn1` was -75%; that for `CC(C)Nc1ncnc2c1CCN(C(=O)N1CCOCC1)CC2` was -74%; that for `Nc1cc(N2CCCC(CO)(Cc3ccccc3F)C2)nc(N)n1` (stereo unspecified) was 12.8%. Take `Cn1cnc2cc(C(=O)N3CCN(CCO)[C@@H]4CS(=O)(=O)C[C@@H]43)ccc21`: the cytotoxicity at 10 µM stood at 2.74%.

Turning to `Cc1ccccc1N1CCCN(C(=O)CCCn2ccnc2C)CC1`, the cytotoxicity at 10 µM was -3.3%.

Consider `CS(=O)(=O)N1C[C@H]2CNC[C@@]2(C(=O)NCCCc2ccccc2)C1`, for which the cytotoxicity at 10 µM came to 0.334%. In the case of `O=c1cc(N2CCCC2)cnn1CC(F)F`, the cytotoxicity at 10 µM turned out to be 6.93%. In the case of `Fc1ccccc1Cc1noc(CN2CCC(N3CCSCC3)CC2)n1`, the cytotoxicity at 10 µM is -6.47%. The value for `Cc1n[nH]c(C)c1CCNC(=O)C1CCCN(CC(N)=O)C1` (stereo unspecified) was -0.653%; that for `Cc1cc(N(C)CCCn2cccn2)nc(N)n1` was 0.423%.

Turning to `CCCc1cnc(C)nc1N1CCC(Cc2ccc(CO)cc2)C1` (stereo unspecified), the cytotoxicity at 10 µM was -2.36%. Take `Cc1nc2cc(OCc3nc(C(=O)NC(C)(CO)CO)co3)ccc2s1`: the cytotoxicity at 10 µM stood at 47.6%. The value for `COCc1noc(-c2ccc(N3CCC[C@H]3CO)nc2)n1` was -8.26%; that for `O=C1CCCN1CCCC(=O)N1CCCCC1c1ccc(F)cc1` (stereo unspecified) was -43.2%. The figure for `Cc1cccc(C(C)C)c1NC(=O)CN(C)C(C)c1nccs1` (stereo unspecified) is -129%; for `Fc1ccccc1CN1CCCC2(CCN(c3ncccn3)C2)C1` (stereo unspecified) it is -104%; for `COc1ccnc(CN2CCCC(CCc3ccccc3)C2)c1OC` (stereo unspecified) it is 0.979%. On to `O=C(c1n[nH]cc1Cl)N1CCOC(Cc2cccc(C(F)(F)F)c2)C1` (stereo unspecified), for which the cytotoxicity at 10 µM came to 4.19%.

Consider `CC(C)C1CN(C(=O)c2cc(=O)[nH]c(=O)[nH]2)CCCN1CC1CC1` (stereo unspecified), for which the cytotoxicity at 10 µM is -2.42%.

As for `COCCCN1C(=O)CC[C@H]2CN(Cc3cc4ccccc4o3)CC[C@H]21`, the cytotoxicity at 10 µM came to 23.8%. In the case of `Cc1cc(C(F)(F)F)nc(N2CCN(Cc3nccn3C)CC2)n1`, the cytotoxicity at 10 µM is -4.28%. As for `CNc1cc(C)nc(N2Cc3cnn(Cc4ccc(F)cc4)c3C2)n1`, the cytotoxicity at 10 µM turned out to be 4.03%. Regarding `O=C(Cc1cccs1)N1CCCC(CNS(=O)(=O)Cc2ccccc2)C1` (stereo unspecified), the cytotoxicity at 10 µM was determined as 5.78%. As for `Cc1nonc1CN(C)c1nc(-c2ccco2)nc2c1CCN(C)CC2`, the cytotoxicity at 10 µM was -0.274%. With `CN(CC1CCN(c2ccccc2)C1)c1ccc(Cn2ccnc2)cn1` (stereo unspecified), the cytotoxicity at 10 µM was -142%.

As to `Cc1nc(N)cc(N2CCCC(COc3cccc(F)c3)C2)n1` (stereo unspecified), the cytotoxicity at 10 µM is -1.53%. For `O=C(CCn1cc(Cl)cn1)N1CCC2(CC1)[C@H](O)C[C@@H]2OCCO`, the cytotoxicity at 10 µM amounted to 19.6%. As to `COCCN(Cc1ccccc1C)c1nc(C)nc2oc(C)nc12`, the cytotoxicity at 10 µM is -51.8%. Turning to `CC(=O)c1cnc(NCC2OCCc3ccccc32)nc1C` (stereo unspecified), the cytotoxicity at 10 µM is -48.9%. In the case of `Cc1nc(NCc2noc(C3CCCO3)n2)c2ccsc2n1` (stereo unspecified), the cytotoxicity at 10 µM worked out at 49.9%.

With `Cc1cnc(C)c(N2CCN(CCCc3ccncc3)CC2)n1`, the cytotoxicity at 10 µM is -15.4%.

Turning to `COCCCC1(CO)CCCN(Cc2nccs2)C1` (stereo unspecified), the cytotoxicity at 10 µM amounted to 2.43%.

Take `COc1ccc(Oc2ncccc2F)cc1CN1CCCC1`: the cytotoxicity at 10 µM is 2.09%.

For `O=C1CC2(CCN(CCCF)CC2)CN1Cc1cc(F)cc(F)c1`, the cytotoxicity at 10 µM was 16.3%. The figure for `Cn1ccc(C(=O)N2CCCC(Cc3cccc4ncccc34)C2)n1` (stereo unspecified) is 22.1%; for `c1cc(OCc2ccc3c(c2)OCO3)ccc1CNC1CC1` it is 4.7%; for `CN(C)c1ccc(CNC2=NCCCN2)cc1` it is -39.9%. For `c1cc2nccc(CC3CCCN(Cc4c[nH]cn4)CC3)c2cn1` (stereo unspecified), the cytotoxicity at 10 µM was -5.11%.

On to `Cc1ccc(N2CC[C@H]3CN(C(=O)c4ccn(C)n4)C[C@H]3C2)nn1`, for which the cytotoxicity at 10 µM is -102%. `O=C1CC(c2ccncc2)C2(CCN(C(=O)c3cccs3)CC2)N1` (stereo unspecified): the cytotoxicity at 10 µM was -71.1%.

Turning to `Cc1cnc(N2C[C@@H]3[C@@H](C2)OCC(=O)N3CCN(C)C)nc1`, the cytotoxicity at 10 µM was -4.35%. As to `c1ccc(-c2cc(CNCCCC3CCOC3)c3nnnn3c2)cc1` (stereo unspecified), the cytotoxicity at 10 µM was -22.3%.

For the compound `NCc1ccc(OC(F)F)cc1OC(F)F`, the cytotoxicity at 10 µM is -43%. Regarding `Cc1n[nH]c2ncc(CNC3CCCN(c4ncccn4)C3)cc12` (stereo unspecified), the cytotoxicity at 10 µM was 23.6%. For the compound `Cn1cc(CN2CCOC3(CCCN(c4cccc(F)c4)C3)C2)cn1` (stereo unspecified), the cytotoxicity at 10 µM is -77.1%.

As to `CC(C)NC(=O)N1Cc2nccn2CC(CN2CCCC2)C1` (stereo unspecified), the cytotoxicity at 10 µM was -75.8%.

For the compound `O=C(NCc1cccnc1)[C@H]1CC[C@@H]2[C@@H](CCN2c2ncccn2)O1`, the cytotoxicity at 10 µM was -82.2%. Take `O=C(c1ccoc1)N1CCC2(CC1)COC(COc1ccccn1)C2` (stereo unspecified): the cytotoxicity at 10 µM was -123%. The figure for `CS(=O)(=O)c1ccc(CN2C[C@@H]3CC[C@H]2CN(c2ncccn2)C3)cc1` is 0.345%.
